Assay results: ChEMBL document CHEMBL1777756, “Discovery of Novel Benzo[a]phenoxazine SSJ-183 as a Drug Candidate for Malaria” (ACS Med Chem Lett, 2010)
The source made the active and inactive calls. No cut-off for these calls is given here.

Tests used:
Mus musculus [1] = assay: Phototoxicity against mouse at 300 mg/kg, po; type: organism-based; parameters: dose 300 mg/kg, route oral; settings: in vivo
In short: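 Mice dosed orally at 300 mg/kg were assessed for phototoxicity.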

[2] = biological target: T1, Adenosine receptor A3 (Homo sapiens) (UniProt P0DMS8); assay: Inhibition of human recombinant A3 receptor at 1 uM
T1 sequence (whole entry): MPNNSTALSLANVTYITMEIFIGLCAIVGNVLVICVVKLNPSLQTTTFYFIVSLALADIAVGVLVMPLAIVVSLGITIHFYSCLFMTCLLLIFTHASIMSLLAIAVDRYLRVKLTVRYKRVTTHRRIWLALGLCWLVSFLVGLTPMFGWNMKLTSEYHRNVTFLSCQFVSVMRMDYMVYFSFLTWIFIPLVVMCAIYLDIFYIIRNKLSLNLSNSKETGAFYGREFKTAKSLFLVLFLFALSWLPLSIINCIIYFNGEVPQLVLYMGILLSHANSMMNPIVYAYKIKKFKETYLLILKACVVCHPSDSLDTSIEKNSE
In short: (§1)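 Binding assays were run against a panel of 80 receptors at 1 μM compound. Percent inhibition was read for human recombinant receptors.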

[3] = Biodistribution in mouse urine at 100 mg/kg, po administered as single dose; type: ADME, organism-based; parameters: dose 100 mg/kg, route oral; settings: in vivo
In short: (§2)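 Mice received a single oral dose of 100 mg/kg. Urine, eyes and organs were then checked by eye for the purple/blue colour of the compound formulation.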

[4] = Toxicity in rat at 1000 mg/kg by micronucleus test; type: organism-based; parameters: dose 1000 mg/kg; settings: in vivo
In short: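 In vivo micronucleus test in rats dosed at 1000 mg/kg × 2.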

[5] = Toxicity in S9 fraction at 2 uM by micronucleus test; type: subcellular; settings: s9, 2 µM
In short: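 In vitro micronucleus test at 2.0 μM, run both without and with S9.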

[6] = biological target: D(3) dopamine receptor (Homo sapiens) (UniProt P35462); assay: Inhibition of human recombinant D3 receptor at 1 uM; in short: as §1
Chain of D(3) dopamine receptor (Homo sapiens) (P35462 whole entry): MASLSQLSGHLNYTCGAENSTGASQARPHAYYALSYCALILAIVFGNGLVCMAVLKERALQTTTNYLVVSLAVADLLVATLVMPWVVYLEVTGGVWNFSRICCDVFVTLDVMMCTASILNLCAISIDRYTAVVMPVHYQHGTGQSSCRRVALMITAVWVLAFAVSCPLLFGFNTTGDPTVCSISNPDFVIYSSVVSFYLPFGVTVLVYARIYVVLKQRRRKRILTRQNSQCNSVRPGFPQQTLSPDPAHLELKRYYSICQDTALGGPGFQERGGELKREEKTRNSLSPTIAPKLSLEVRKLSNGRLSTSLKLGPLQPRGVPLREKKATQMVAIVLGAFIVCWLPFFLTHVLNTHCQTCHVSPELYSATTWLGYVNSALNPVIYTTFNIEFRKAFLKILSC

Blood = assay: Cytotoxicity in G6PD-deficient human blood assessed as hemolysis; type: tissue-based
Plasmodium falciparum = assay: Antimalarial activity against chloroquine and pyrimethamine resistant Plasmodium falciparum K1; type: functional, organism-based
In short: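 IC50 was determined in vitro against the chloroquine- and pyrimethamine-resistant P. falciparum K1 strain. Values are the mean of two independent assays.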

L6 = assay: Cytotoxicity against rat L6 cells; type: cell-based
In short: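 Cytotoxicity was tested against L-6 rat myoblasts, with IC50 determined. Values are the mean of two independent assays.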

[7] = Selectivity index, ratio of IC50 for rat L6 cells to IC50 for Plasmodium falciparum K1; type: toxicity, cell-based; settings: read-out: Ratio IC50
In short: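 Selectivity index is IC50 against L-6 cells divided by IC50 against chloroquine/pyrimethamine-resistant P. falciparum K1. Each IC50 is the mean of two independent assays.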

Plasmodium berghei [8] = assay: Antimalarial activity against Plasmodium berghei NK-65 infected in ICR mouse assessed as inhibition of parasitemia at 100 mg/kg, po administered as single dose on day 1 measured on day 4; type: functional
In short: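 Compound was formulated at 100 mg/kg in 5% glucose/10% ethanol or in 7% Tween 80/3% ethanol. The suspension was given as a single oral dose on day 1 to female ICR mice infected with P. berghei NK-65. Parasitemia was determined on day 4 after infection. Treated-group mean is expressed as percent difference from the control-group mean.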

Plasmodium berghei [9] = assay: Antimalarial activity against Plasmodium berghei NK-65 infected in ICR mouse assessed as survival days at 100 mg/kg, po administered as single dose (reference value: 6 days); type: functional
In short: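 Female ICR mice infected with P. berghei NK-65 received a single oral dose of 100 mg/kg on day 1. The compound was given as a suspension in 5% glucose/10% ethanol or in 7% Tween 80/3% ethanol. Parasitemia was read on day 4 as percent reduction relative to untreated controls, and mean survival days were recorded.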

Plasmodium berghei [10] = assay: Antimalarial activity against Plasmodium berghei ANKA infected in NMRI mouse assessed as survival days at 100 mg/kg, po administered as single dose; type: functional
In short: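 Female NMRI mice infected with P. berghei ANKA received a single oral dose of 100 mg/kg. Three independent experiments were run with 3 mice each. Mean survival days were averaged across the experiments.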

Plasmodium berghei [11] = assay: Antimalarial activity against Plasmodium berghei ANKA infected in NMRI mouse at 100 mg/kg, po administered as single dose; type: functional
In short: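 Female NMRI mice infected with P. berghei ANKA strain were given a single oral dose of 100 mg/kg. Three independent experiments were run with n = 3 mice per experiment. Inhibition of parasitemia and mean survival days are averaged across the experiments.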

Plasmodium berghei [12] = assay: Antimalarial activity against Plasmodium berghei ANKA expressing green fluorescent protein infected in NMRI mouse assessed as growth inhibition at 100 mg/kg, po qd administered for 3 consecutive days measured on day 4 post parasitic infection; type: functional; settings: 96 h, read-out: GI
In short: (§3)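 Oral dosing once a day for three consecutive days to female NMRI mice infected with P. berghei GFP ANKA strain. n = 3 mice per dose, data from 2–3 independent experiments. Parasitemia inhibition read on day 4 postinfection. Mean survival days and the percentage of cured animals were recorded.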

Plasmodium berghei [13] = assay: Antimalarial activity against Plasmodium berghei ANKA expressing green fluorescent protein infected in NMRI mouse assessed as growth inhibition at 30 mg/kg, po qd administered for 3 consecutive days measured on day 4 post parasitic infection; type: functional; settings: 96 h, read-out: GI; in short: as §3
Plasmodium berghei [14] = assay: Antimalarial activity against Plasmodium berghei ANKA expressing green fluorescent protein infected in NMRI mouse assessed as growth inhibition at 10 mg/kg, po qd administered for 3 consecutive days measured on day 4 post parasitic infection; type: functional; settings: 96 h, read-out: GI; in short: as §3
Plasmodium berghei [15] = assay: Antimalarial activity against Plasmodium berghei ANKA expressing green fluorescent protein infected in NMRI mouse assessed as survival days at 100 mg/kg, po qd administered for 3 consecutive days; type: functional
In short: (§4)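 Female NMRI mice infected with GFP-expressing P. berghei ANKA were dosed orally once daily for three consecutive days, 3 mice per dose level, in 2 to 3 independent experiments. Parasitemia was read on day 4 post-infection, and mean survival days were recorded along with the percentage of cured animals.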

Plasmodium berghei [16] = assay: Antimalarial activity against Plasmodium berghei ANKA expressing green fluorescent protein infected in NMRI mouse assessed as survival days at 30 mg/kg, po qd administered for 3 consecutive days; type: functional; in short: as §4
Plasmodium berghei [17] = assay: Antimalarial activity against Plasmodium berghei ANKA expressing green fluorescent protein infected in NMRI mouse assessed as survival days at 10 mg/kg, po qd administered for 3 consecutive days; type: functional; in short: as §4
Plasmodium berghei [18] = assay: Antimalarial activity against Plasmodium berghei ANKA expressing green fluorescent protein infected in NMRI mouse assessed as cure rate at 100 mg/kg, po qd administered for 3 consecutive days; type: functional; in short: as §3
Plasmodium berghei [19] = assay: Antimalarial activity against Plasmodium berghei ANKA expressing green fluorescent protein infected in NMRI mouse assessed as cure rate at 30 mg/kg, po qd administered for 3 consecutive days; type: functional; in short: as §3
Mus musculus [20] = assay: Toxicity in NMRI mouse infected with Plasmodium berghei ANKA expressing green fluorescent protein assessed as lethality at 2000 mg/kg, po qd administered for 3 consecutive days; type: organism-based; parameters: dose 2000 mg/kg, route oral; settings: in vivo
[21] = Toxicity in S9 fraction at 1000 uM by chromosomal aberration test; type: subcellular; settings: s9, 1000 µM
In short: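 Chromosome aberration test at 1000 μM, run both without and with S9 metabolic activation.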

[22] = Selectivity ratio of IC50 for Plasmodium falciparum K1 to IC50 for Trypanosoma brucei rhodesiense; type: functional
Trypanosoma cruzi [23] = assay: Selectivity ratio of IC50 for Plasmodium falciparum K1 to IC50 for Trypanosoma cruzi; type: functional
Leishmania donovani [24] = assay: Selectivity ratio of IC50 for Plasmodium falciparum K1 to IC50 for Leishmania donovani; type: functional
[25] = test system: Trypanosoma brucei rhodesiense; assay: Antiparasitic activity against Trypanosoma brucei rhodesiense; type: functional, organism-based
Trypanosoma cruzi [26] = assay: Antiparasitic activity against Trypanosoma cruzi; type: functional, organism-based
Leishmania donovani [27] = assay: Antiparasitic activity against Leishmania donovani; type: functional, organism-based
Mus musculus [28] = assay: Biodistribution in mouse eyes at 100 mg/kg, po administered as single dose; type: ADME, organism-based, Eye; parameters: dose 100 mg/kg, route oral; settings: in vivo; in short: as §2
[29] = Terminal-half life in iv dosed Sprague-Dawley rat; type: ADME, organism-based; settings: in vivo, read-out: beta t1/2 (converted)
In short: (§5)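 Male Sprague–Dawley rats received 2.8 mg/kg intravenously or 21.5 mg/kg orally, and the plasma concentration–time profile was followed. Oral bioavailability and terminal half-life after iv dosing were derived.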

[30] = Oral bioavailability in Sprague-Dawley rat; type: ADME, organism-based; settings: in vivo; in short: as §5
Plasmodium berghei [31] = assay: Antimalarial activity against Plasmodium berghei str. ANKA infected in mouse assessed as cure rate at 100 mg/kg, po administered as three daily dose; type: functional, organism-based; parameters: dose 100 mg/kg; in short: as §3

With `CCN(CC)c1ccc2nc3c4ccccc4/c(=N\c4ccncc4)cc-3oc2c1` the Activity (Mus musculus [1]) was “Non-toxic”, the inhibition [2] was 80% and the Drug uptake [3] was “Not Active”. For the same compound, the Activity [4] was “Non-toxic”, the Activity [5] was “Non-toxic” and the inhibition [6] was 80%. The Activity (Blood) was “Non-toxic”, the IC50 (Plasmodium falciparum) was 0.0076 µM and the IC50 (L6) was 55.7 µM. The selectivity ratio [7] was 7330, the inhibition in vivo at 100 mg/kg (Plasmodium berghei [8]) was > 99.9% and the MSD (Plasmodium berghei [9]) was 14.6 days. For the same compound, the MSD (Plasmodium berghei [10]) was 16 days, the inhibition in vivo at 100 mg/kg (Plasmodium berghei [11]) was 99% and the inhibition in vivo at 100 mg/kg (Plasmodium berghei [12]) was > 99.9%. For the same compound, the inhibition in vivo at 30 mg/kg (Plasmodium berghei [13]) was 99%, the inhibition in vivo at 10 mg/kg (Plasmodium berghei [14]) was 26% and the MSD (Plasmodium berghei [15]) was >30 days. It also gave an MSD (Plasmodium berghei [16]) of 27.2 days, an MSD (Plasmodium berghei [17]) of 4 days and an Activity (Plasmodium berghei [18]) of 100%. For the same compound, the Activity (Plasmodium berghei [19]) was 78%, the Activity (Mus musculus [20]) was “Non-toxic” and the Activity [21] was “Non-toxic”. The Ratio IC50 [22] was > 1000, the Ratio IC50 (Trypanosoma cruzi [23]) was > 1000 and the Ratio IC50 (Leishmania donovani [24]) was > 1000. For the same compound, the IC50 [25] was 36 µM, the IC50 (Trypanosoma cruzi [26]) was 11.3 µM and the IC50 (Leishmania donovani [27]) was 6.5 µM. For the same compound, the Drug uptake (Mus musculus [28]) was “Not Active”, the half-life [29] was 5.5 h and the bioavailability [30] was 30%. For the same compound, the Activity (Plasmodium berghei [31]) was “Active”.
